In ChEMBL document CHEMBL5329210, “Novel piperazine-1,2,3-triazole leads for the potential treatment of pancreatic cancer” (RSC Med Chem, 2023):
Values belong to the compound of their own block, whether it stands above or below them.

Key:
[1] = Inhibition of cell growth of human pancreatic cancer cells measured after 72 hrs by CCK8 assay; format: functional
Outline: (§1)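 CCK-8 viability in human pancreatic cancer lines. Compounds were added over 100–0.05 μM 24 h after seeding, alongside a 0.5% DMSO vehicle. After 72 h, CCK-8 was incubated for 1 h at 37 °C. A450 minus A650 was expressed as % of vehicle. IC50 was taken from the dose-response curve. Seeding was 3×10^3/well for MiaPaCa2 and 7×10^3/well for BxPC3 and CFPAC-1. n = 3.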

MIA PaCa-2 [2] = assay: Inhibition of cell growth of human MIA PaCa-2 cells measured after 72 hrs by CCK8 assay; format: functional; outline: as §1
HPAC [3] = assay: Inhibition of cell growth of human HPAC cells measured after 72 hrs by CCK8 assay; format: functional
PANC-1 [4] = assay: Inhibition of cell growth of human PANC-1 cells measured after 72 hrs by CCK8 assay; format: functional
ASPC1 [5] = assay: Inhibition of cell growth of human ASPC1 cells measured after 72 hrs by CCK8 assay; format: functional
Capan-2 [6] = assay: Inhibition of cell growth of human Capan-2 cells measured after 72 hrs by CCK8 assay; format: functional
BXPC-3 [7] = assay: Inhibition of cell growth of human BXPC-3 cells measured after 72 hrs by CCK8 assay; format: functional; outline: as §1
BE(2)-C [8] = assay: Inhibition of cell growth of human BE2C cells measured after 72 hrs by MTT assay; format: functional
Outline: (§2)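 MTT read-out. Cancer lines were grown in DMEM with 10% FBS, glutamine and antibiotics. MCF10A was grown in DMEM:F12 with 5% horse serum, EGF, hydrocortisone, cholera toxin and insulin. Cells were plated in duplicate at 2500–4000/well, and drug was added 24 h later. After 72 h, absorbance was read at 540 nm. Single-point lines used 25 μM. GI50 is 50% growth inhibition versus untreated control. n = 3.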

MIA PaCa-2 [9] = assay: Inhibition of cell growth of human MIA PaCa-2 cells at 25 uM measured after 72 hrs by CCK8 assay relative to control; format: functional
Outline: (§3)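 Single 25 μM exposure, read by CCK-8, n = 3, relative to control. Seeding was 3×10^3/well for MiaPaCa2, 7×10^3/well for BxPC3 (in RPMI-1640/10% FBS) and 1×10^4/well for HPDE (in KSFM with rEGF/BPE). After 24 h attachment, cells were exposed for 72 h. CCK-8 was then incubated for 1 h, and A450 minus A650 was compared with 0.5% DMSO.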

A2780 [10] = assay: Inhibition of cell growth of human A2780 cells measured after 72 hrs by MTT assay; format: functional; outline: as §2
DU-145 = assay: Inhibition of cell growth of human DU-145 cells measured after 72 hrs by MTT assay; format: functional; outline: as §2
[11] = Inhibition of cell growth of human SJG2 cells measured after 72 hrs by MTT assay; format: functional; conditions: SJ-G2; outline: as §2
[12] = Inhibition of cell growth of human HPDE cells at 25 uM measured after 72 hrs by CCK8 assay relative to control; format: toxicity, cell-based; outline: as §3
HT-29 [13] = assay: Inhibition of cell growth of human HT-29 cells measured after 72 hrs by MTT assay; format: functional; outline: as §2
A-431 = assay: Inhibition of cell growth of human A-431 cells measured after 72 hrs by MTT assay; format: functional; outline: as §2
MCF7 [14] = assay: Inhibition of cell growth of human MCF7 cells measured after 72 hrs by MTT assay; format: functional; outline: as §2
U-87 MG = assay: Inhibition of cell growth of human U87 cells measured after 72 hrs by MTT assay; format: functional, U-87MG ATCC; outline: as §2
MIA PaCa-2 [15] = assay: Inhibition of cell growth of human MIA PaCa-2 cells measured after 72 hrs by MTT assay; format: functional; outline: as §2
NCI-H460 = assay: Inhibition of cell growth of human NCI-H460 cells measured after 72 hrs by MTT assay; format: functional; outline: as §2
[16] = Inhibition of cell growth of human MCF-10A cells measured after 72 hrs by MTT assay; format: toxicity, cell-based; outline: as §2
BXPC-3 [17] = assay: Inhibition of cell growth of human BXPC-3 cells at 25 uM measured after 72 hrs by CCK8 assay relative to control; format: functional; outline: as §3
A2780 [18] = assay: Inhibition of cell growth of human A2780 cells at 25 uM measured after 72 hrs by MTT assay relative to control; format: functional; outline: as §2
PANC-1 [19] = assay: Inhibition of cell growth of human PANC-1 cells at 25 uM measured after 72 hrs by MTT assay relative to control; format: functional; outline: as §2
ASPC1 [20] = assay: Inhibition of cell growth of human ASPC1 cells at 25 uM measured after 72 hrs by MTT assay relative to control; format: functional; outline: as §2
MCF7 [21] = assay: Inhibition of cell growth of human MCF7 cells at 25 uM measured after 72 hrs by MTT assay relative to control; format: functional; outline: as §2
HT-29 [22] = assay: Inhibition of cell growth of human HT-29 cells at 25 uM measured after 72 hrs by MTT assay relative to control; format: functional; outline: as §2
[23] = Inhibition of cell growth of human MCF-10A cells at 25 uM measured after 72 hrs by MTT assay relative to control; format: toxicity, cell-based; outline: as §2
BXPC-3 [24] = assay: Inhibition of cell growth of human BXPC-3 cells at 25 uM measured after 72 hrs by MTT assay relative to control; format: functional; outline: as §2
BE(2)-C [25] = assay: Inhibition of cell growth of human BE2C cells at 25 uM measured after 72 hrs by MTT assay relative to control; format: functional; outline: as §2
Capan-2 [26] = assay: Inhibition of cell growth of human Capan-2 cells at 25 uM measured after 72 hrs by MTT assay relative to control; format: functional; outline: as §2
HPAC [27] = assay: Inhibition of cell growth of human HPAC cells at 25 uM measured after 72 hrs by MTT assay relative to control; format: functional; outline: as §2
MIA PaCa-2 [28] = assay: Inhibition of cell growth of human MIA PaCa-2 cells at 25 uM measured after 72 hrs by MTT assay relative to control; format: functional; outline: as §2

Structure (SMILES): O=S(=O)(NCCCNCc1ccc(Cl)cc1)c1cc(C(F)(F)F)cc(C(F)(F)F)c1
GI50 [1]: 1.6 µM

GI50 (MIA PaCa-2 [2]): ~50 µM
Structure (SMILES): COc1cccc(-c2cn(CCCN3CCN(S(=O)(=O)c4ccc(NC(C)=O)cc4)CC3)nn2)c1

GI50 (PANC-1 [4]): 6.1 µM | GI50 (ASPC1 [5]): 8 µM | GI50 (BXPC-3 [7]): 3.7 µM
Structure (SMILES): CCc1ccc(-c2cn(CCCN3CCN(S(=O)(=O)c4ccc(C(F)(F)F)cc4)CC3)nn2)cc1
GI50 (HPAC [3]): 5.8 µM | GI50 (Capan-2 [6]): 6.1 µM

GI50 (PANC-1 [4]): 6.8 µM | GI50 (ASPC1 [5]): 8.3 µM | GI50 (BXPC-3 [7]): 8 µM
Structure (SMILES): O=S(=O)(c1ccc(C(F)(F)F)cc1)N1CCN(CCCn2cc(-c3ccc(Br)cc3)nn2)CC1
GI50 (HPAC [3]): 9.6 µM | GI50 (Capan-2 [6]): 7.7 µM

GI50 (A2780 [10]): 27 µM | GI50 (DU-145): > 50 µM | GI50 (HT-29 [13]): 30 µM | GI50 (A-431): > 50 µM | GI50 (MCF7 [14]): 38 µM | GI50 (U-87 MG): > 50 µM | GI50 (MIA PaCa-2 [15]): > 50 µM | GI50 (NCI-H460): > 50 µM
Structure (SMILES): COc1ccc(S(=O)(=O)N2CCN(CCCn3cc(-c4cccc(OC)c4)nn3)CC2)cc1
GI50 (BE(2)-C [8]): > 50 µM | inhibition at 25 µM (MIA PaCa-2 [9]): 20.3% | GI50 [11]: 32 µM | inhibition at 72 h, 25 µM [12]: 33.9% | GI50 at 72 h [16]: > 50 µM | inhibition at 25 µM (BXPC-3 [17]): < 10%

GI50 (PANC-1 [4]): 16 µM | GI50 (ASPC1 [5]): 18 µM | GI50 (BXPC-3 [7]): 14 µM
Structure (SMILES): O=S(=O)(c1ccc(C(F)(F)F)cc1)N1CCN(CCCn2cc(-c3ccc(C(F)(F)F)cc3)nn2)CC1
GI50 (HPAC [3]): 15 µM | GI50 (Capan-2 [6]): 16 µM

GI50 (A2780 [10]): 27 µM | GI50 (DU-145): > 50 µM | GI50 (HT-29 [13]): 41 µM | GI50 (A-431): > 50 µM | GI50 (MCF7 [14]): > 50 µM | GI50 (U-87 MG): > 50 µM | GI50 (MIA PaCa-2 [15]): > 50 µM | GI50 (NCI-H460): > 50 µM
Structure (SMILES): COc1cccc(-c2cn(CCCN3CCN(S(=O)(=O)c4ccc([N+](=O)[O-])cc4)CC3)nn2)c1
GI50 (BE(2)-C [8]): > 50 µM | inhibition at 25 µM (MIA PaCa-2 [9]): < 10% | GI50 [11]: > 50 µM | inhibition at 72 h, 25 µM [12]: 46.5% | GI50 at 72 h [16]: > 50 µM | inhibition at 25 µM (BXPC-3 [17]): 21.1%

Structure (SMILES): O=S(=O)(c1cccc(C(F)(F)F)c1)N1CCN(CCCn2cc(-c3ccc(C(F)(F)F)cc3)nn2)CC1
inhibition at 25 µM (A2780 [18]): 65% | inhibition at 25 µM (PANC-1 [19]): 60% | inhibition at 25 µM (ASPC1 [20]): 50% | inhibition at 25 µM (MCF7 [21]): 86% | inhibition at 25 µM (HT-29 [22]): 50% | inhibition at 72 h, 25 µM [23]: 59% | inhibition at 25 µM (BXPC-3 [24]): 55% | inhibition at 25 µM (BE(2)-C [25]): 61% | inhibition at 25 µM (Capan-2 [26]): 67% | inhibition at 25 µM (HPAC [27]): 74% | inhibition at 25 µM (MIA PaCa-2 [28]): 58%
